The source of these data is ChEMBL document CHEMBL2412956, “Synthesis and biological activity evaluation of 5-pyrazoline substituted 4-thiazolidinones” (Eur J Med Chem, 2013).

The assay deals with OVCAR-4. Description: Cytotoxicity against human OVCAR4 cells assessed as cell growth at 10 uM after 48 hrs by SRB assay relative to control. It counts as functional. As to conditions: OVCAR-4, 48 h, read-out: Activity. The essentials: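 This was the NCI primary screen, with compound added once at 10⁻⁵ M and cultures incubated for 48 h. The endpoint was sulforhodamine B protein staining. Results are expressed as percent growth of treated cells relative to untreated control cells.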
On the technique in general: The SRB assay estimates cell density from bound dye.

For `COc1ccc(C2CC(c3ccc4ccccc4c3)=NN2C2SC(=O)N(CN3CCOCC3)C2=O)cc1` (stereo unspecified), the growth at 10 µM was determined as 67.5%.
